Measured values taken from PMC7615941 (Cell, 2023).

Tests used:
[1] = system: C5aR1; assay: G-protein coupling and βarr recruitment, C5aR1; assay type: cell-based; settings: Figure 7A
[2] = target: C3aR with C-terminal SmBiT, in HEK-293 cells (human) (UniProt Q16581)
[3] = target: T1, mouse C5a receptor 1, FLAG-tagged, expressed in Sf9 for cryo-EM (mouse, UniProt P30993 2-351, alkylated with iodoacetamide); assay: cryo-EM structure
T1 sequence: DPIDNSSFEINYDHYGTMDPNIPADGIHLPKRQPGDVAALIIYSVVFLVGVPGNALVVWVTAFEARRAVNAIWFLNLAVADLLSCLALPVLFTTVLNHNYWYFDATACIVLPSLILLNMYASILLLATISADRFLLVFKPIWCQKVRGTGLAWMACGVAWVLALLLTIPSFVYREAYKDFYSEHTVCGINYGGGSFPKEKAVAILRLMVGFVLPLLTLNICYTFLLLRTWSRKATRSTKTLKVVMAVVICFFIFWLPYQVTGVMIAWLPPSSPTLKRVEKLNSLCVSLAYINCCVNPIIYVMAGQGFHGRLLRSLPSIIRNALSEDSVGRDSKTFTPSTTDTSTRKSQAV

[4] = target: T2, human C5a receptor 1, FLAG-tagged, expressed in Sf9 for cryo-EM (human, UniProt P21730 2-350, alkylated with iodoacetamide); assay: cryo-EM structure
T2 sequence: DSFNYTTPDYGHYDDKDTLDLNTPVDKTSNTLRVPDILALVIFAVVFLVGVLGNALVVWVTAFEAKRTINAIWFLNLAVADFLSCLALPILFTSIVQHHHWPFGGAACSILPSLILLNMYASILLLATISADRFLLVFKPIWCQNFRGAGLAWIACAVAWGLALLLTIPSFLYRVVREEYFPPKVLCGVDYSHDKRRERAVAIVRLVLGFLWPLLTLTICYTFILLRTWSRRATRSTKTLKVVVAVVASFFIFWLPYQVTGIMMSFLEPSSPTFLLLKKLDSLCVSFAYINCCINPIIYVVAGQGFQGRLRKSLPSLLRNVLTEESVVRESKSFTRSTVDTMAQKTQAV

[5] = target: T3, mC5aR1 (Mus musculus, UniProt P30993); assay: NanoBiT βarr1/2 recruitment and endosomal trafficking, mC5aR1; assay type: cell-based; settings: Figures 1I-1P, C5a^pep compared with hC5aR1
T3 sequence (P30993 1-351): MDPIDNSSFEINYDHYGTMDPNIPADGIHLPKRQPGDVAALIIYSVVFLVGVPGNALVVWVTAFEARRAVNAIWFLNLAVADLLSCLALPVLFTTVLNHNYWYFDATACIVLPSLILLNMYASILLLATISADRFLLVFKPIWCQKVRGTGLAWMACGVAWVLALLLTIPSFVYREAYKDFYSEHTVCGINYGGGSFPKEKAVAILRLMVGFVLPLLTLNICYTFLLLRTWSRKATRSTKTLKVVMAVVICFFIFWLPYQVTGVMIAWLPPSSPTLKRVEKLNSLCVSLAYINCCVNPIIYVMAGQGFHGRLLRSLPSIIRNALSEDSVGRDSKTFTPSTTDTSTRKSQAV
Summary of the method: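 HEK-293 cells, PEI transfection (DNA:PEI 1:3). Recruitment used 1 μg mC5aR1-SmBiT (C-terminal) with 3.5 μg LgBiT-βarr1/2 (N-terminal). Trafficking used N-SmBiT-βarr1/2 with N-LgBiT-FYVE. After 16-18 h, cells went into HBSS, 0.01% BSA, 5 mM HEPES pH 7.4, 10 μM coelenterazine at 0.1 million/100 μL. Incubation 90 min 37 °C, then 30 min RT. Three basal luminescence reads, then serially diluted ligand.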

[6] = target: T4, C3aR (Homo sapiens, UniProt Q16581); assay: GloSensor-based cAMP assay; assay type: cell-based; settings: Figure 7A; only at moderately high concentration (i.e., 1 μM)
T4 sequence (Q16581 1-482): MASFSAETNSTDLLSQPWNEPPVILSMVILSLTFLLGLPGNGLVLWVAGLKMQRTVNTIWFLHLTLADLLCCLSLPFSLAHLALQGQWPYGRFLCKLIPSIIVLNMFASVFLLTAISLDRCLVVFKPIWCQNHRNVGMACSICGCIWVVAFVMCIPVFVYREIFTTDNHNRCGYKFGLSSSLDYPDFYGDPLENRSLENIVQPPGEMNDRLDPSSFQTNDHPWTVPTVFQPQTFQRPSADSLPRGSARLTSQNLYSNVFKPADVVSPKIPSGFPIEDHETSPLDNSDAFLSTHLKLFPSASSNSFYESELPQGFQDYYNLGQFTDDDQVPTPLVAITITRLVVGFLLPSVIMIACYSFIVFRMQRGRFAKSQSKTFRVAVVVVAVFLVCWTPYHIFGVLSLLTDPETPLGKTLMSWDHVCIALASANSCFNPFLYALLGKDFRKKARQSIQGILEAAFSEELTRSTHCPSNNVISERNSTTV

[7] = target: T3, mC5aR1; assay: GloSensor-based cAMP assay; assay type: cell-based

Molecule: C3a: complement anaphylatoxin, 77 amino acids, four-helix bundle; natural agonist of C3aR
- transducer-coupling response at C5aR1 [1]: did not exhibit any measurable transducer-coupling response

Molecule: human complement anaphylatoxin C3a (from UniProt P01024 672-748) (ligand)
- EC50 of βarr1/2 recruitment to C3aR (NanoBiT) [2]: 10 to 20 nM

Molecule: EP141, pentadecameric peptide derived from and modified based on the carboxyl terminus of C3a
- Emax of βarr1/2 recruitment to C3aR (NanoBiT), relative to C3a [2]: 55 to 65 % of C3a

B1: human complement anaphylatoxin C5a (ligand, UniProt P01031 678-751, looked up)
chain: TLQKKIEEIAAKYKHSVVKKCCYDGACVNNDETCEQRAARISLGPRCIKAFTECCVVASQLRANISHKDMQLGR
- binding result [3]: binds
- binding result [4]: binds

B2: C5a: complement anaphylatoxin, 74 amino acids, four-helix bundle; natural agonist of C5aR1 (protein)
chain: B1 chain
modifications: left off: Trx, N-terminal, cleaved | His6, N-terminal, cleaved
- agonism, βarr recruitment and endosomal trafficking [5]: full agonism
- cross-reactivity with C3aR in G-protein-coupling assay [6]: some cross-reactivity
- potency at mC5aR1 compared with hC5aR1, cAMP response ([7]; Figures 1G and 1H): slightly lower potency
- agonism, G-protein-mediated cAMP response ([7]; Figures 1G and 1H, mC5aR1): full agonists
- difference between human and mouse C5aR1, G-protein coupling ([7]; human vs mouse C5aR1): only a small difference
